Measured values from ChEMBL document CHEMBL1145479, “Tigecycline Efflux as a Mechanism for Nonsusceptibility in Acinetobacter baumannii” (2007).
Converted amounts (≈) assume the structure as drawn.

Experiments:
Acinetobacter baumannii [1] = assay: Antimicrobial activity against Acinetobacter baumannii B46 in presence of efflux pump inhibitor phenyl-arginine-beta-naphthylamide by broth microdilution method; format: functional
Acinetobacter baumannii [2] = assay: Antimicrobial activity against Acinetobacter baumannii C75 by broth microdilution method; format: functional
Acinetobacter baumannii [3] = assay: Antimicrobial activity against Acinetobacter baumannii C75 in presence of efflux pump inhibitor phenyl-arginine-beta-naphthylamide by broth microdilution method; format: functional
Acinetobacter baumannii [4] = assay: Antimicrobial activity against Acinetobacter baumannii A24B after 4 days by broth microdilution method; format: functional; conditions: 96 h
Acinetobacter baumannii [5] = assay: Antimicrobial activity against Acinetobacter baumannii A24C after 4 days by broth microdilution method; format: functional; conditions: 96 h
Acinetobacter baumannii [6] = assay: Antimicrobial activity against Acinetobacter baumannii A24D after 4 days by broth microdilution method; format: functional; conditions: 96 h
Acinetobacter baumannii [7] = assay: Antimicrobial activity against Acinetobacter baumannii A24D after 4 days in presence of efflux pump inhibitor phenyl-arginine-beta-naphthylamide by broth microdilution method; format: functional; conditions: 96 h
Acinetobacter baumannii [8] = assay: Antimicrobial activity against Acinetobacter baumannii B46 by broth microdilution method; format: functional
Acinetobacter baumannii [9] = assay: Antimicrobial activity against Acinetobacter baumannii D54 by broth microdilution method; format: functional
Acinetobacter baumannii [10] = assay: Antimicrobial activity against Acinetobacter baumannii A24 in presence of efflux pump inhibitor phenyl-arginine-beta-naphthylamide by broth microdilution method; format: functional
Acinetobacter baumannii [11] = assay: Antimicrobial activity against Acinetobacter baumannii A24A after 4 days by broth microdilution method; format: functional; conditions: 96 h
Acinetobacter baumannii [12] = assay: Antimicrobial activity against Acinetobacter baumannii A24 by broth microdilution method; format: functional
Acinetobacter baumannii [13] = assay: Antimicrobial activity against Acinetobacter baumannii C75 by agar dilution method; format: functional
Summary of the method: (§1)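 Tigecycline MIC first estimated by Etest, then confirmed by agar dilution on Mueller-Hinton II agar. Strains were grown in LB broth.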

Acinetobacter baumannii [14] = assay: Antimicrobial activity against Acinetobacter baumannii C75 in presence of efflux pump inhibitor phenyl-arginine-beta-naphthylamide by agar dilution method; format: functional
Acinetobacter baumannii [15] = assay: Inhibition of AdeABC efflux pump protein in Acinetobacter baumannii A24 assessed as ethidium bromide accumulation at 100 uM; set-up: scale not given: the % may be the effect or the level left
Summary of the method: (§2)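 Overnight cells pelleted and resuspended to A600 0.2 in sodium phosphate buffer pH 7.0, with ethidium bromide at 2 μg/ml final. Incubated 420 s, then CCCP (protonophore) added at 100 μM final for a further 180 s. Fluorescence read at ex 530/em 600 nm, cell-only background subtracted, and expressed as percent increase in accumulation after CCCP.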

Acinetobacter baumannii [16] = assay: Inhibition of AdeABC efflux pump protein in Acinetobacter baumannii D54 assessed as ethidium bromide accumulation at 100 uM; set-up: scale not given: the % may be the effect or the level left; summary of the method: as §2
Acinetobacter baumannii [17] = assay: Inhibition of AdeABC efflux pump protein in Acinetobacter baumannii B46 assessed as ethidium bromide accumulation at 100 uM; set-up: scale not given: the % may be the effect or the level left; summary of the method: as §2
Acinetobacter baumannii [18] = assay: Inhibition of AdeABC multidrug efflux pump in Acinetobacter baumannii C75 assessed as ethidium bromide accumulation at 100 uM; set-up: scale not given: the % may be the effect or the level left; summary of the method: as §2
Acinetobacter baumannii [19] = assay: Inhibition of AdeABC efflux pump protein in Acinetobacter baumannii A24D assessed as ethidium bromide accumulation at 100 uM; set-up: scale not given: the % may be the effect or the level left
Summary of the method: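 Overnight cells were pelleted and resuspended to A600 0.2 in sodium phosphate buffer, pH 7.0. Ethidium bromide was added at 2 μg/ml final and incubated 420 s. CCCP was then added at 100 μM final for a further 180 s. Fluorescence was read at ex 530 / em 600 nm, with cell-only background subtracted. The value is the percent increase in accumulation after CCCP.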

Acinetobacter baumannii [20] = assay: Antimicrobial activity against Acinetobacter baumannii A24C after 4 days by agar dilution method; format: functional; conditions: 96 h
Summary of the method: (§3)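 Fresh cultures were passaged overnight on tigecycline-containing Mueller-Hinton II agar, boiled before inoculation to prevent tigecycline oxidative degradation. […] Inoculum was 0.5 McFarland. Tigecycline MICs were recorded daily by agar dilution.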

Acinetobacter baumannii [21] = assay: Antimicrobial activity against Acinetobacter baumannii A24D after 4 days by agar dilution method; format: functional; conditions: 96 h; summary of the method: as §3
Acinetobacter baumannii [22] = assay: Antimicrobial activity against Acinetobacter baumannii A24D after 4 days in presence of efflux pump inhibitor phenyl-arginine-beta-naphthylamide by agar dilution method; format: functional; conditions: 96 h
Summary of the method: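 Tigecycline MIC determined by agar dilution on Mueller-Hinton agar containing PABN, for bacteria from the final day of growth. PABN was dissolved in water as a 25 mg/ml stock and added to agar cooled to 50°C.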

Acinetobacter baumannii [23] = assay: Antimicrobial activity against Acinetobacter baumannii B46 by agar dilution method; format: functional; summary of the method: as §1
Acinetobacter baumannii [24] = assay: Antimicrobial activity against Acinetobacter baumannii B46 in presence of efflux pump inhibitor phenyl-arginine-beta-naphthylamide by agar dilution method; format: functional
Acinetobacter baumannii [25] = assay: Antimicrobial activity against Acinetobacter baumannii D54 by agar dilution method; format: functional
Summary of the method: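 Tigecycline MIC screened by Etest and confirmed by agar dilution on Mueller-Hinton II agar; strains cultivated in LB broth.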

Acinetobacter baumannii [26] = assay: Antimicrobial activity against Acinetobacter baumannii A24 by agar dilution method; format: functional; summary of the method: as §1
Acinetobacter baumannii [27] = assay: Antimicrobial activity against Acinetobacter baumannii A24 in presence of efflux pump inhibitor phenyl-arginine-beta-naphthylamide by agar dilution method; format: functional
Acinetobacter baumannii [28] = assay: Antimicrobial activity against Acinetobacter baumannii A24A after 4 days by agar dilution method; format: functional; conditions: 96 h; summary of the method: as §3
Acinetobacter baumannii [29] = assay: Antimicrobial activity against Acinetobacter baumannii A24B after 4 days by agar dilution method; format: functional; conditions: 96 h; summary of the method: as §3

| SMILES | MIC (Acinetobacter baumannii [1]) [µg/mL] | MIC (Acinetobacter baumannii [2]) [µg/mL] | MIC (Acinetobacter baumannii [3]) [µg/mL] | MIC (Acinetobacter baumannii [4]) [µg/mL] | MIC (Acinetobacter baumannii [5]) [µg/mL] | MIC (Acinetobacter baumannii [6]) [µg/mL] | MIC (Acinetobacter baumannii [7]) [µg/mL] | MIC (Acinetobacter baumannii [8]) [µg/mL] | MIC (Acinetobacter baumannii [9]) [µg/mL] | MIC (Acinetobacter baumannii [10]) [µg/mL] | MIC (Acinetobacter baumannii [11]) [µg/mL] | MIC (Acinetobacter baumannii [12]) [µg/mL] | other results |
| --- | --- | --- | --- | --- | --- | --- | --- | --- | --- | --- | --- | --- | --- |
| CO/N=C(\C(=O)N[C@@H]1C(=O)N2C(C(=O)[O-])=C(C[N+]3(C)CCCC3)CS[C@H]12)c1csc(N)n1 [CEFEPIME] | 128 | > 256 | 16 | 12 (≈ 25 µM) | 16 (≈ 33.3 µM) | 16 (≈ 33.3 µM) | 1 | > 256 | 1.5 (≈ 3.12 µM) | 3 | 12 (≈ 25 µM) |  |  |
| CC(C)(O/N=C(\C(=O)N[C@@H]1C(=O)N2C(C(=O)[O-])=C(C[n+]3ccccc3)CS[C@H]12)c1csc(N)n1)C(=O)O [CEFTAZIDIME] | 8 | 192 (≈ 351 µM) | 8 | > 256 | > 256 | > 256 | 32 | 96 (≈ 176 µM) | 4 (≈ 7.32 µM) | 96 | > 256 | > 256 |  |
| O=C(N[C@H](CO)[C@H](O)c1ccc([N+](=O)[O-])cc1)C(Cl)Cl [CHLORAMPHENICOL] | 8 | 32 (≈ 99 µM) | 8 | 96 (≈ 297 µM) | 96 (≈ 297 µM) | 16 (≈ 49.5 µM) | 4 | 32 (≈ 99 µM) | 0.25 (≈ 0.774 µM) | 12 | 96 (≈ 297 µM) | 16 (≈ 49.5 µM) |  |
| O=C(O)c1cn(C2CC2)c2cc(N3CCNCC3)c(F)cc2c1=O [CIPROFLOXACIN] | 128 | 512 (≈ 1550 µM) | 256 | 256 (≈ 773 µM) | 256 (≈ 773 µM) | 512 (≈ 1550 µM) | 128 | 128 (≈ 386 µM) | 0.25 (≈ 0.754 µM) | 128 | 256 (≈ 773 µM) | 256 (≈ 773 µM) |  |
| C[C@@H](O)[C@H]1C(=O)N2C(C(=O)O)=C(SCCNC=N)C[C@H]12 [IMIPENEM ANHYDROUS] | 0.25 | 1.5 (≈ 5.01 µM) | 0.125 | 0.125 (≈ 0.418 µM) | 0.19 (≈ 0.635 µM) | 0.5 (≈ 1.67 µM) | 0.064 | 1.5 (≈ 5.01 µM) | 0.125 (≈ 0.418 µM) | 0.032 | 0.125 (≈ 0.418 µM) | 0.38 (≈ 1.27 µM) |  |
| C[C@@H](O)[C@H]1C(=O)N2C(C(=O)O)=C(S[C@@H]3CN[C@H](C(=O)N(C)C)C3)[C@H](C)[C@H]12 [MEROPENEM] | 0.25 | 4 (≈ 10.4 µM) | 0.125 | 0.75 (≈ 1.96 µM) | 0.75 (≈ 1.96 µM) | 2 (≈ 5.22 µM) | 0.094 | 4 (≈ 10.4 µM) | 0.25 (≈ 0.652 µM) | 0.094 | 0.75 (≈ 1.96 µM) | 1 (≈ 2.61 µM) |  |
| CN(C)c1ccc(O)c2c1C[C@H]1C[C@H]3[C@H](N(C)C)C(O)=C(C(N)=O)C(=O)[C@@]3(O)C(O)=C1C2=O [MINOCYCLINE] | 0.25 | 2 (≈ 4.37 µM) | 1 | 16 (≈ 35 µM) | 16 (≈ 35 µM) | 32 (≈ 69.9 µM) | 8 | 0.25 (≈ 0.546 µM) | 0.125 (≈ 0.273 µM) | 2 | 12 (≈ 26.2 µM) | 32 (≈ 69.9 µM) |  |
| CCN1CCN(C(=O)N[C@@H](C(=O)N[C@@H]2C(=O)N3[C@@H]2SC(C)(C)[C@@H]3C(=O)O)c2ccccc2)C(=O)C1=O [PIPERACILLIN] |  | 48 (≈ 92.7 µM) | 8 | 12 (≈ 23.2 µM) | 16 (≈ 30.9 µM) | 24 (≈ 46.4 µM) | 1 | 256 (≈ 495 µM) | 16 (≈ 30.9 µM) | 3 | 12 (≈ 23.2 µM) | 16 (≈ 30.9 µM) |  |
| CN(C)c1cc(NC(=O)CNC(C)(C)C)c(O)c2c1C[C@H]1C[C@H]3[C@H](N(C)C)C(O)=C(C(N)=O)C(=O)[C@@]3(O)C(O)=C1C2=O [TIGECYCLINE] |  |  |  |  |  |  |  |  |  |  |  |  | MIC (Acinetobacter baumannii [13]): 16 µg/mL (≈ 27.3 µM); MIC (Acinetobacter baumannii [14]): 4 µg/mL; Activity (Acinetobacter baumannii [15]): 52%; Activity (Acinetobacter baumannii [16]): 31%; Activity (Acinetobacter baumannii [17]): 115%; Activity (Acinetobacter baumannii [18]): 206%; Activity (Acinetobacter baumannii [19]): 114%; MIC (Acinetobacter baumannii [20]): 6 µg/mL (≈ 10.2 µM); MIC (Acinetobacter baumannii [21]): 24 µg/mL (≈ 41 µM); MIC (Acinetobacter baumannii [22]): 2 µg/mL; MIC (Acinetobacter baumannii [23]): 4 µg/mL (≈ 6.83 µM); MIC (Acinetobacter baumannii [24]): 1 µg/mL; MIC (Acinetobacter baumannii [25]): 0.125 µg/mL (≈ 0.213 µM); MIC (Acinetobacter baumannii [26]): 2 µg/mL (≈ 3.41 µM); MIC (Acinetobacter baumannii [27]): 2 µg/mL; MIC (Acinetobacter baumannii [28]): 2 µg/mL (≈ 3.41 µM); MIC (Acinetobacter baumannii [29]): 2 µg/mL (≈ 3.41 µM) |
| NC[C@H]1O[C@H](O[C@H]2[C@H](O)[C@@H](O[C@H]3O[C@H](CO)[C@@H](O)[C@H](N)[C@H]3O)[C@H](N)C[C@@H]2N)[C@H](N)C[C@@H]1O [TOBRAMYCIN] | 16 | 16 (≈ 34.2 µM) | 6 | 4 (≈ 8.56 µM) | 6 (≈ 12.8 µM) | 16 (≈ 34.2 µM) | 8 | 24 (≈ 51.3 µM) | 0.75 (≈ 1.6 µM) | 3 | 3 (≈ 6.42 µM) | 4 (≈ 8.56 µM) |  |
